Values joined by “and” are separate entries in the source; they are usually repeats but may differ in a detail not shown here. Equal entries are not always repeated.
Columns and labels:
[1] = system: DC3F; test: Inhibition of cell growth was studied in chinese hamster lung cells (DC-3F); assay type: functional, cell-based; conditions: Cricetulus griseus
Procedure, shortened: (§1)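 Monolayer solid-tumor cells were assayed by SRB protein staining using six to seven concentrations. IC50 is the concentration reducing cell density to 50% of control, derived by median-effect plot.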

[2] = system: Mus musculus; test: Anti cancer activity was tested on day 14, in mice bearing Lewis lung adenocarcinoma by injecting 0.8 mg/kg dose of compound intraperitoneally and average weight change was reported.; assay type: functional; conditions: route intraperitoneal
Procedure, shortened: (§2)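 BDF1 mice given Lewis lung carcinoma subcutaneously (footnote: 4 × 10⁶ cells; methods: 0.2 mL brei). Dosing was ip once daily for 5 days, starting day 3 after inoculation, with drug in DMSO. Controls received DMSO alone: four control mice and three mice per dose. Body weight change, mortality and tumor volume were recorded on days 7, 10 and 14. Tumor volume is given as T/C.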

[3] = system: DC3F/AD-II; test: Inhibition of cell growth was studied in chinese hamster lung cells resistant to actinomycin D (DC-3F/AD-II).; assay type: functional, cell-based; conditions: Cricetulus griseus; procedure, shortened: as §1
[4] = system: Mus musculus; test: Anti cancer activity was tested on day 7, in mice bearing Lewis lung adenocarcinoma by injecting 0.4 mg/kg dose of compound intraperitoneally and average tumor volume was calculated.; assay type: functional; conditions: route intraperitoneal; procedure, shortened: as §2
[5] = system: 833K; test: Inhibition of cell growth was studied in human teratocarcinoma (833K).; assay type: functional, cell-based; procedure, shortened: as §1
[6] = system: Mus musculus; test: Anti cancer activity was tested on day10, in mice bearing Lewis lung adenocarcinoma by injecting 0.8 mg/kg dose of compound intraperitoneally and average weight change was reported.; assay type: functional; conditions: route intraperitoneal; procedure, shortened: as §2
[7] = system: Mus musculus; test: (§3) Anti cancer activity was tested on day10, in mice bearing Lewis lung adenocarcinoma by injecting 0.4 mg/kg dose of compound intraperitoneally and average weight change was reported.; assay type: functional; conditions: route intraperitoneal; procedure, shortened: as §2
[8] = system: SK-BR-3; test: Inhibition of cell growth was studied in human mammary adenocarcinoma (SKBR-3).; assay type: functional, cell-based; procedure, shortened: as §1
[9] = system: Mus musculus; test: Anti cancer activity was tested on day10, in mice bearing Lewis lung adenocarcinoma by injecting 0.8 mg/kg dose of compound intraperitoneally and average tumor volume was calculated.; assay type: functional; conditions: route intraperitoneal; procedure, shortened: as §2
[10] = system: Mus musculus; test: Anti cancer activity was tested on day10, in mice bearing Lewis lung adenocarcinoma by injecting 0.4 mg/kg dose of compound intraperitoneally and average tumor volume was calculated.; assay type: functional; conditions: route intraperitoneal; procedure, shortened: as §2
[11] = system: Mus musculus; test: Anti cancer activity was tested on day 14, in mice bearing Lewis lung adenocarcinoma by injecting 0.4 mg/kg dose of compound intraperitoneally and a. average […] was reported.; assay type: functional; conditions: route intraperitoneal; procedure, shortened: as §2
[12] = system: Mus musculus; test: Anti cancer activity was tested on day 14, in mice bearing Lewis lung adenocarcinoma by injecting 0.8 mg/kg dose of compound intraperitoneally and average tumor volume was calculated.; assay type: functional; conditions: route intraperitoneal; procedure, shortened: as §2
[13] = system: HL-60; test: Inhibition of cell growth was studied in human promyelocytic leukemic (HL-60) cells.; assay type: functional, cell-based
Procedure, shortened: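 HL-60 cells were exposed for 72 h and read by XTT-tetrazolium microculture assay: PMS-XTT incubation for 6 h at 37 °C, absorbance at 450 and 630 nm. Six to seven concentrations were tested. IC50 was derived by median-effect plot.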

[14] = system: Mus musculus; test: as §3; assay type: functional; conditions: route intraperitoneal; remark: listed apart in the source
Procedure, shortened: (§4)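 Lewis lung carcinoma was implanted subcutaneously in BDF₁ mice at 4 × 10⁶ cells. Starting day 3, drug in DMSO was given ip once daily for 5 days; untreated controls received DMSO alone. Groups were four control mice and three mice per dose. Body weight change and average tumor volume (T/C) were recorded on days 7, 10 and 14 after treatment began.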

[15] = system: Mus musculus; test: Anti cancer activity was tested on day 14, in mice bearing Lewis lung adenocarcinoma by injecting 0.4 mg/kg dose of compound intraperitoneally and average […] was reported.; assay type: functional; conditions: route intraperitoneal; procedure, shortened: as §4
[16] = system: Mus musculus; test: Anti cancer activity was tested on day 7, in mice bearing Lewis lung adenocarcinoma by injecting 2.0 mg/kg dose of compound intraperitoneally and average tumor volume was calculated.; assay type: functional; conditions: route intraperitoneal; procedure, shortened: as §4
[17] = system: Mus musculus; test: Anti cancer activity was tested on day 7, in mice bearing Lewis lung adenocarcinoma by injecting 2.0 mg/kg dose of compound intraperitoneally and average weight change was reported.; assay type: functional; conditions: route intraperitoneal; procedure, shortened: as §4

Row | SMILES | IC50 [1] [µM] | Average weight change [2] [g] | IC50 [3] [µM] | Tumor volume treated/control ratio (T/C) [4] | IC50 [5] [µM] | Average weight change [6] [g] | Average weight change [7] [mg/kg] | IC50 [8] [µM] | Average tumor volume [9] [T/C] | Average tumor volume [10] [T/C] | Average tumor volume [11] [T/C] | Average weight change [11] [mg/kg] | Average tumor volume [12] [T/C] | IC50 [13] [µM] | Average weight change [14] [g] | Average tumor volume [15] [T/C] | Average weight change [15] [g] | Average tumor volume [16] [T/C] | Average weight change [17] [g]
1 | CNC(=O)OCc1cc2c(c3c1C1NC1C3)C(=O)c1ccccc1C2=O (configuration not stated) | 10.4 | 0.5 | 3.6 | 1.011 T/C and 0.529 T/C | 23.9 | -0.4 | -0.2 | 19.9 | 0.205 | 0.303 | 0.529 | 2 | 0.496 | 6.03 | – | – | – | – | –
2 | NC(=O)OCc1cc2c(c3c1CCC3)C(=O)c1ccccc1C2=O | – | – | – | – | – | – | – | – | – | – | – | – | – | 123 | – | – | – | – | –
3 | CNC(=O)OCc1cc2c(c3c1CCC3)C(=O)c1ccccc1C2=O | – | – | – | – | – | – | – | – | – | – | – | – | – | 274 | – | – | – | – | –
4 | CO[C@@]12[C@H](COC(N)=O)C3=C(C(=O)C(C)=C(N)C3=O)N1C[C@@H]1N[C@@H]12 [MITOMYCIN] | 0.082 | 0.2 | 0.11 | 0.49 T/C and 0.356 T/C | 0.328 | -1.8 | – | 0.993 | 0.363 | 0.411 | – | – | 0.437 | 0.05 | -1.2 | 0.515 | 0.6 | 0.169 | -2.7
